These results are taken from ChEMBL document CHEMBL4257575, “Discovery of Novel Flavonoid Dimers To Reverse Multidrug Resistance Protein 1 (MRP1, ABCC1) Mediated Drug Resistance in Cancers Using a High Throughput Platform with "Click Chemistry"” (J Med Chem, 2018).

Common to all, as to assay type: cell-based
The target of data set [1] is T1, Multidrug resistance-associated protein 1 (Homo sapiens, UniProt P33527). In words: Inhibition of MRP1 in human 2008/MRP1 cells assessed as potentiation of doxorubicin-induced cytotoxicity by measuring cell survival at 2 uM after 5 days by MTS assay relative to control. To be noted: 120 h. In short, it runs like this:
(§1)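 2008/MRP1 cells (retroviral human MRP1 transfectant; RPMI 1640, 10% FBS) at 4,000 per well, with 100 nM doxorubicin plus crude, unpurified click products in DMSO: 2 µM in the primary screen, 1 µM in the secondary. Incubated 5 days at 37 °C. MTS/PMS added for 2 h at 37 °C, absorbance read at 490 nm. % survival is relative to wells without DOX or product. Run in triplicate, at least three experiments.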
In general terms: Formazan colour is commonly taken as a measure of viable cells.

Data set [2] is described as follows: Cytotoxicity against human 2008/MRP1 cells assessed as cell survival at 2 uM after 5 days by MTS assay relative to control. To be noted: read-out: Survival.
Data set [3] has as its target T1, Multidrug resistance-associated protein 1. In words: Inhibition of MRP1 in human 2008/MRP1 cells assessed as potentiation of doxorubicin-induced cytotoxicity by measuring cell survival at 1 uM after 5 days by MTS assay relative to control. To be noted: 120 h. In short, it runs like this:
as §1

T1 sequence (P33527 whole entry): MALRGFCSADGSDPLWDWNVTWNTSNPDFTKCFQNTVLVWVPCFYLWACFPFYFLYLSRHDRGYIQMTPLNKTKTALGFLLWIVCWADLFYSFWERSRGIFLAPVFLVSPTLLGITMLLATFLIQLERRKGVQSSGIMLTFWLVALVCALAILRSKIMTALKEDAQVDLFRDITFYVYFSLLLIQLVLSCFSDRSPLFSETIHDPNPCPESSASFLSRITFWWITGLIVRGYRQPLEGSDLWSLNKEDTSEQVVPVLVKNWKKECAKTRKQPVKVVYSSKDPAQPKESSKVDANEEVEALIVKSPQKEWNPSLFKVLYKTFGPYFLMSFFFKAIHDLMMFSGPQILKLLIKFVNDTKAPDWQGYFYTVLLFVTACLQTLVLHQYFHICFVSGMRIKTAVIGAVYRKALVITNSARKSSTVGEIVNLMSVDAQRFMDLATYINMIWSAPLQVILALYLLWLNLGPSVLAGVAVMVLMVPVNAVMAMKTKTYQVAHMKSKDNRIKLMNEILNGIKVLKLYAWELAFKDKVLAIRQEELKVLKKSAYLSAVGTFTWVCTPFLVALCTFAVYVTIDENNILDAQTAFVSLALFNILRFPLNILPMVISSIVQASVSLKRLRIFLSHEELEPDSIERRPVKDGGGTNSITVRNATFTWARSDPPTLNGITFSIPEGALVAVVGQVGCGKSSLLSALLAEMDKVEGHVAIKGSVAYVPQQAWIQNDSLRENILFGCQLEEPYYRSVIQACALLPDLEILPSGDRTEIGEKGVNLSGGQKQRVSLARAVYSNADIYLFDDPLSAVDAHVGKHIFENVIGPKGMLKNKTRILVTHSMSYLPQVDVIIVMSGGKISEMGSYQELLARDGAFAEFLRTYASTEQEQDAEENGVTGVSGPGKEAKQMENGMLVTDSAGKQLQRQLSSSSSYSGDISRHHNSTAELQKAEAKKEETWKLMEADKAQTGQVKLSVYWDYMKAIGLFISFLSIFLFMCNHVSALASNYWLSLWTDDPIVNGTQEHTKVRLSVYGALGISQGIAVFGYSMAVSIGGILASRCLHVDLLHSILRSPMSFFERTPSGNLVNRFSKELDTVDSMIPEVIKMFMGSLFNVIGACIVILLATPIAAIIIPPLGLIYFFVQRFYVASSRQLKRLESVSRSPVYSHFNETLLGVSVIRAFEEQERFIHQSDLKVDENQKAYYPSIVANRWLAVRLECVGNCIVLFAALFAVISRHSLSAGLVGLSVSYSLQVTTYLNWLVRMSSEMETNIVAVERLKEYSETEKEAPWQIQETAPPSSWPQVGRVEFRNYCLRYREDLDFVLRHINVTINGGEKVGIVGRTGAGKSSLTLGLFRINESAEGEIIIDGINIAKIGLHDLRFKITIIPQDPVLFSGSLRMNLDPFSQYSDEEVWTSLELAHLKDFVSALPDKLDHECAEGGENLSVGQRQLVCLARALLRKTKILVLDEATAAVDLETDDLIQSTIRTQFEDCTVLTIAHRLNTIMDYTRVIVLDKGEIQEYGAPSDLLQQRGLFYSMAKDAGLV

Consider `O=C1c2ccccc2C(=O)N1CCc1cn(CCOCCOCCOc2ccc(-c3cc(=O)c4cc(F)ccc4o3)cc2)nn1`, for which the Survival in data set [1] is listed as 28%. Also, the viability at 120 h, 2 µM in data set [2] stood at 10%.
Take `Cc1ccc2oc(-c3ccc(OCCCCc4cn(CCOCCOCCOc5ccc6c(=O)cc(-c7ccccc7)oc6c5)nn4)cc3)cc(=O)c2c1`: the Survival in data set [1] is 33%; in data set [3], 65%. For the same compound, the viability at 120 h, 2 µM in data set [2] worked out at 89%.
The matching figures for `O=c1cc(-c2ccccc2)oc2cc(OCCOCCn3cc(CN(CCOc4ccc5c(=O)cc(-c6ccccc6)oc5c4)Cc4ccccc4)nn3)ccc12`: 46%, 54% and 80%.
For `O=c1cc(-c2ccc(OCCCc3cn(CCOCCOCCOc4ccc5c(=O)cc(-c6ccccc6)oc5c4)nn3)cc2)oc2ccccc12`, in that order: 42%, 54% and 49%.
On to `COc1cccc(COc2c(-c3ccc(OCCCCc4cn(CCOCCOCCOc5ccc(-c6oc7ccccc7c(=O)c6OCc6ccccc6)cc5)nn4)cc3)oc3ccccc3c2=O)c1`, for which the Survival in data set [1] is given as 33%. In addition, the viability at 120 h, 2 µM in data set [2] is 53%.
As for `O=C1c2ccccc2C(=O)N1CCc1cn(CCOCCOc2ccc(-c3cc(=O)c4cc(F)ccc4o3)cc2)nn1`, the Survival in data set [1] was found to be 39%. In addition, in data set [2], the viability at 120 h, 2 µM came out at 14%.
For `Cc1ccc2oc(-c3ccc(OCCCCc4cn(CCOCCOCCOc5ccc(-c6cc(=O)c7ccccc7o6)cc5)nn4)cc3)cc(=O)c2c1`, in that order: 39% and 68%.
As to `O=c1cc(-c2ccccc2)oc2cc(OCCOCc3cn(CCOCCOc4ccc(-c5oc6ccccc6c(=O)c5OCc5ccccc5)cc4)nn3)ccc12`, the Survival in data set [1] is 46%; in data set [3], 56%. The viability at 120 h, 2 µM in data set [2] was determined as 85%.
On to `O=c1cc(-c2ccc(OCCCc3cn(CCOCCOc4ccc(-c5cc(=O)c6cc(F)ccc6o5)cc4)nn3)cc2)oc2ccccc12`, for which the Survival in data set [1] is given as 39%. Moreover, in data set [2], the viability at 120 h, 2 µM is 43%.
As for `COc1cccc(COc2c(-c3ccc(OCCOCCn4cc(COCCOc5ccc6c(=O)cc(-c7ccccc7)oc6c5)nn4)cc3)oc3ccccc3c2=O)c1`, the Survival came to 47% in data set [1] and 71% in data set [3]. Also, in data set [2], the viability at 120 h, 2 µM amounted to 88%.
Consider `O=C1c2ccccc2C(=O)N1CCc1cn(CCOCCOCCOc2ccc(-c3cc(=O)c4ccccc4o3)cc2)nn1`, for which the Survival in data set [1] is 28%. In data set [2], the viability at 120 h, 2 µM came to 4%.
As to `O=c1cc(-c2ccc(OCCCc3cn(CCOCCOc4ccc5c(=O)cc(-c6ccccc6)oc5c4)nn3)cc2)oc2ccccc12`, the Survival in data set [1] is 39%. Further, the viability at 120 h, 2 µM in data set [2] was determined as 39%.
For `O=C1c2ccccc2C(=O)N1CCc1cn(CCOCCOCCOc2ccc(-c3oc4ccccc4c(=O)c3OCc3ccccc3)cc2)nn1`, in data set [1], the Survival was 34%. Further, in data set [2], the viability at 120 h, 2 µM amounted to 16%.
In the case of `O=C(/C=C/c1ccc(OCCCCc2cn(CCOCCOc3ccc(-c4cc(=O)c5ccccc5o4)cc3)nn2)cc1)c1ccc(F)cc1O`, the Survival in data set [1] is reported as 42%; in data set [3] it was 66%. Further, the viability at 120 h, 2 µM in data set [2] turned out to be 90%.
Consider `O=c1cc(-c2ccccc2)oc2cc(OCCOCCOCCn3cc(CCCOc4ccc(-c5cc(=O)c6cc(F)ccc6o5)cc4)nn3)ccc12`, for which the Survival in data set [1] came out at 40%. The viability at 120 h, 2 µM in data set [2] came out at 105%.
For the compound `O=c1cc(-c2ccc(OCCOCCn3cc(CN(Cc4ccccc4)Cc4cn(CCOCCOc5ccc(-c6cc(=O)c7ccccc7o6)cc5)nn4)nn3)cc2)oc2ccccc12`, the Survival turned out to be 49% in data set [1] and 79% in data set [3]. For the same compound, the viability at 120 h, 2 µM in data set [2] came out at 92%.
As to `O=C1c2ccccc2C(=O)N1CCc1cn(CCOCCOCCOc2ccc3c(=O)cc(-c4ccccc4)oc3c2)nn1`, the Survival in data set [1] was 41%. In addition, in data set [2], the viability at 120 h, 2 µM came out at 23%.
As to `O=c1cc(-c2ccc(OCCCc3cn(CCOCCOCCOc4ccc(-c5oc6ccccc6c(=O)c5OCc5ccccc5)cc4)nn3)cc2)oc2cc(F)ccc12`, the results for the Survival in data set [1] and in data set [3] were 37% and 53%, respectively. Moreover, the viability at 120 h, 2 µM in data set [2] stood at 97%.
`O=c1cc(-c2ccccc2)oc2cc(OCCN(Cc3ccccc3)Cc3cn(CCOCCOc4ccc(-c5oc6ccccc6c(=O)c5OCc5ccccc5)cc4)nn3)ccc12`: the values for the Survival in data set [1] and in data set [3] were 49% and 53%, respectively. In data set [2], the viability at 120 h, 2 µM amounted to 82%.
The matching figures for `COCOc1cc(OCc2ccccc2)c2c(=O)cc(-c3ccc(OCCCc4cn(CCOCCOc5ccc(-c6cc(=O)c7ccccc7o6)cc5)nn4)cc3)oc2c1`: 39%, 64% and 95%.
On to `O=C1c2ccccc2C(=O)N1CCc1cn(CCOCCOc2ccc(-c3cc(=O)c4ccccc4o3)cc2)nn1`, for which the Survival in data set [1] is recorded as 37%. In addition, the viability at 120 h, 2 µM in data set [2] stood at 18%.
The matching figures for `COc1cccc(COc2c(-c3ccc(OCCCCc4cn(CCOCCOc5ccc(-c6cc(=O)c7ccccc7o6)cc5)nn4)cc3)oc3ccccc3c2=O)c1`: 40% and 63%.
`O=c1[nH]c(-c2ccc(OCCCc3cn(CCOCCOc4ccc5c(=O)cc(-c6ccccc6)oc5c4)nn3)cc2)nc2ccccc12`: the Survival in data set [1] is listed as 49%; in data set [3], 70%. Further, in data set [2], the viability at 120 h, 2 µM was 65%.
`CCc1ccc(O)c(C(=O)/C=C/c2ccc(OCCCCc3cn(CCOCCOc4ccc(-c5cc(=O)c6ccccc6o5)cc4)nn3)cc2)c1`: the Survival in data set [1] was 40%; in data set [3], 66%. In addition, in data set [2], the viability at 120 h, 2 µM amounted to 95%.
Regarding `O=c1cc(-c2ccc(OCCOCCOCCn3cc(CN(Cc4ccccc4)Cc4cn(CCOCCOCCOc5ccc(-c6cc(=O)c7ccccc7o6)cc5)nn4)nn3)cc2)oc2ccccc12`, the Survival in data set [1] is 29%. In addition, the viability at 120 h, 2 µM in data set [2] is 49%.
With `O=c1cc(-c2ccc(OCCCc3cn(CCOCCOCCOc4ccc(-c5cc(=O)c6cc(F)ccc6o5)cc4)nn3)cc2)oc2ccccc12`, the Survival in data set [1] came out at 46%. For the same compound, the viability at 120 h, 2 µM in data set [2] stood at 44%.
For `COc1cccc(COc2c(-c3ccc(OCCCCc4cn(CCOCCOCCOc5ccc(-c6cc(=O)c7cc(C)ccc7o6)cc5)nn4)cc3)oc3ccccc3c2=O)c1`, in that order: 46% and 50%.
In the case of `O=c1cc(-c2ccc(OCCCc3cn(CCOCCOc4cccc(-c5oc6ccccc6c(=O)c5OCc5ccccc5)c4)nn3)cc2)oc2cc(F)ccc12`, the Survival stood at 45% in data set [1] and 55% in data set [3]. Also, the viability at 120 h, 2 µM in data set [2] is 99%.
The matching figures for `O=c1cc(-c2ccc(OCCCc3cn(CCOCCOCCOc4ccc(-c5oc6ccccc6c(=O)c5OCc5ccccc5)cc4)nn3)cc2)oc2ccccc12`: 45%, 62% and 39%.
The matching figures for `O=c1cc(-c2ccccc2)oc2cc(OCCCCc3cn(CCOCCOCCOc4ccc(-c5cc(=O)c6cc(F)ccc6o5)cc4)nn3)ccc12`: 47%, 59% and 92%.
`O=C1c2ccccc2C(=O)N1CCc1cn(CCOc2cccc3c(=O)cc(-c4ccccc4)oc23)nn1`: the Survival in data set [1] is on record as 37%. In addition, the viability at 120 h, 2 µM in data set [2] turned out to be 11%.
In the case of `COc1cccc(COc2c(-c3ccc(OCCOCCn4cc(CN(Cc5cn(CCOCCOc6ccc(-c7oc8ccccc8c(=O)c7OCc7cccc(OC)c7)cc6)nn5)Cc5cn(CCOCCOc6ccc(-c7oc8ccccc8c(=O)c7OCc7cccc(OC)c7)cc6)nn5)nn4)cc3)oc3ccccc3c2=O)c1`, the Survival in data set [1] is 86%.
Regarding `Cc1ccc(C(=O)/C=C/c2ccc(OCCCCc3cn(CCOCCOCCOc4ccc(-c5cc(=O)c6cc(F)ccc6o5)cc4)nn3)cc2)c(O)c1`, the Survival in data set [1] is on record as 51%.
As for `O=c1cc(-c2ccc(OCCOCCn3cc(CNc4ccccc4)nn3)cc2)oc2ccccc12`, the Survival in data set [1] worked out at 90%.
On the same count and under the same terms, next, `COc1cccc(COc2c(-c3ccc(OCCOCCn4cc(CCCCOc5ccc6c(=O)cc(-c7ccccc7)oc6c5)nn4)cc3)oc3ccccc3c2=O)c1`: 86%.
On the same count and under the same terms, next, `CCc1ccc(O)c(C(=O)/C=C/c2ccc(OCCCCc3cn(CCOCCOc4ccc(-c5cc(=O)c6cc(F)ccc6o5)cc4)nn3)cc2)c1`: 80%.
The same measure, in the same setting: next, `COCOc1cc(OCc2ccccc2)c2c(=O)cc(-c3ccc(OCCCc4cn(CCOCCOCCOc5ccc(-c6cc(=O)c7cc(F)ccc7o6)cc5)nn4)cc3)oc2c1`: 58%.
Take `Cc1ccc2oc(-c3ccc(OCCOCCOCCn4cc(CN5CCN(Cc6cn(CCOCCOCCOc7ccc(-c8cc(=O)c9cc(C)ccc9o8)cc7)nn6)CC5)nn4)cc3)cc(=O)c2c1`: in data set [1], the Survival is 103%.
With `O=C(/C=C/c1ccc(OCCCCc2cn(CCOCCOCCOc3ccc(-c4oc5ccccc5c(=O)c4OCc4ccccc4)cc3)nn2)cc1)c1ccccc1O`, the Survival in data set [1] was determined as 61%.
In the case of `[N-]=[N+]=NCCOCCOCCOc1ccc(-c2cc(=O)c3ccccc3o2)cc1`, the Survival in data set [1] is 85%.
On the same count and under the same terms, next, `O=c1[nH]c(-c2ccc(OCCCc3cn(CCOCCOCCOc4ccc(-c5cc(=O)c6cc(F)ccc6o5)cc4)nn3)cc2)nc2ccccc12`: 51%.
Same read-out and setting: next, `O=Cc1ccc(OCCCCc2cn(CCOCCOc3ccc(-c4cc(=O)c5cc(F)ccc5o4)cc3)nn2)cc1`: 78%.
On the same count and under the same terms, next, `O=c1cc(-c2ccccc2)oc2cc(OCCCCc3cn(CCOCCOc4ccc(-c5oc6ccccc6c(=O)c5OCc5ccccc5)cc4)nn3)ccc12`: 79%.
